According to ChEMBL document CHEMBL1138761, “Exploring the binding mode of semicarbazide-sensitive amine oxidase/VAP-1: identification of novel substrates with insulin-like activity” (J Med Chem, 2004):
“And” between values parts separate entries of the source, which are not always exact repeats. Equal values may be shown once.

Key:
[1] = Ratio of Vmax/Km for human, mouse or rat SSAO
How it was run: (§1)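 Crude membranes from human, rat or mouse adipocytes, made by hypo-osmotic lysis in 20 mM HES buffer with antiproteases (around 50 µg protein/assay). Incubated 30 min at 37 °C over a range of amine concentrations. H2O2 read spectrophotometrically with peroxidase, homovanillic acid and aminoantipyrine at 498 nm. Km and Vmax taken from Eadie-Hofstee plots; Vmax/Km ratio also given. Means ± SEM of 3-4 experiments.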

[2] = Maximum velocity for semicarbazide-sensitive amine oxidase (SSAO) of human, mouse or rat crude membranes; assay type: cell membranes; conditions: Membrane; how it was run: as §1

SMILES | Ratio [1] | Vmax (nmol/min/mg protein) [2]
NCc1ccc(S(N)(=O)=O)cc1 | 0.007 and 0.01 | –
COc1cccc(CN)c1OC | – | 1.1 and 3.2
NCc1cccc2ccccc12 | 0.28 and 0.66 and 0.5 | –
